Experimental findings from ChEMBL document CHEMBL1136157, “Synthesis of 3a,4-dihydro-3H-[1]benzopyrano[4,3-c]isoxazoles, displaying combined 5-HT uptake inhibiting and alpha(2)-adrenoceptor antagonistic activities: a novel series of potential antidepressants” (Bioorg Med Chem Lett, 2003) are described below.

For experiment [1], the target named is T1, Alpha-2B adrenergic receptor (Homo sapiens, UniProt P18089).
T1 sequence (P18089 whole entry): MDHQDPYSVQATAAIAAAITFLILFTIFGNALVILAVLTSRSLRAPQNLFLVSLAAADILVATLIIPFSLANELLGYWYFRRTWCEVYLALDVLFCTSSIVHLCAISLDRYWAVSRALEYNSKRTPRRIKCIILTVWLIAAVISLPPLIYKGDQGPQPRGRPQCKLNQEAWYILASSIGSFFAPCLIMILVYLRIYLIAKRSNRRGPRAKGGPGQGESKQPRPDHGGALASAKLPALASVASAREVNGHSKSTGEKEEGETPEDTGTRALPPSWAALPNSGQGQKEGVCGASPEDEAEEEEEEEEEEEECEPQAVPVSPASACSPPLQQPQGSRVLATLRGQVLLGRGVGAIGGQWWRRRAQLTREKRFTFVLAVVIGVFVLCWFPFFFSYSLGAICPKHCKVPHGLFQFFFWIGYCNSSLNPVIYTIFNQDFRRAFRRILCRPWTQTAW
Briefly: In vitro binding affinity towards human alpha-2B adrenergic receptor using [3H]rauwolscine.

In experiment [2] the target is T2, Alpha-2A adrenergic receptor (Homo sapiens, UniProt P08913).
T2 sequence (P08913 whole entry): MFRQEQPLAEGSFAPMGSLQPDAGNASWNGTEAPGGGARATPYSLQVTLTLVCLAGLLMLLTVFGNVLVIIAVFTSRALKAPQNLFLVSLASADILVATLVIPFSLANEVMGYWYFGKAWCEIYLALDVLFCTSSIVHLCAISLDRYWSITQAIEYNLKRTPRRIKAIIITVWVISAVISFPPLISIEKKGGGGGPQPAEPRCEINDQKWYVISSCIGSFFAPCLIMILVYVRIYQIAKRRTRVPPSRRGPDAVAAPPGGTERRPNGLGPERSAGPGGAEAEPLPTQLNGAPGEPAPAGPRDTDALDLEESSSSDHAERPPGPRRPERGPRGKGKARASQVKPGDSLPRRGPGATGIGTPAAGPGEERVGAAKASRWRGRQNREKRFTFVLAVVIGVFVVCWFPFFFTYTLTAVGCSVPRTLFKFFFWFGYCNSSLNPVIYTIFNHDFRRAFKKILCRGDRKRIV
Put plainly: In vitro binding affinity towards human alpha-2A adrenergic receptor using [3H]rauwolscine.

Experiment [3] addresses T3, Alpha-2C adrenergic receptor (Homo sapiens, UniProt P18825).
T3 sequence (P18825 whole entry): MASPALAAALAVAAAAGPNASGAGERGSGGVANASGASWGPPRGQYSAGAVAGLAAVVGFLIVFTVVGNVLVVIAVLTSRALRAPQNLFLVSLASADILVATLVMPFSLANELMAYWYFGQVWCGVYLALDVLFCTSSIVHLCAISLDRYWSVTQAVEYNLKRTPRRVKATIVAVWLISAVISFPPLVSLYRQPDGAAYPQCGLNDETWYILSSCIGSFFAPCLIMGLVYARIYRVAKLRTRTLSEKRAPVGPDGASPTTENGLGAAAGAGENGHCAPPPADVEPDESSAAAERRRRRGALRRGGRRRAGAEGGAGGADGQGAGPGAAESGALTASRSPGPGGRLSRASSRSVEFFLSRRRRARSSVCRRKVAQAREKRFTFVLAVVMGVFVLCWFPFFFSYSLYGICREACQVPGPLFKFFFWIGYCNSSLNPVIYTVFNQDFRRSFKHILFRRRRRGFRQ
Briefly: In vitro binding affinity towards human adrenergic alpha-2C adrenergic receptor using [3H]rauwolscine.

In experiment [4] the target is Sodium-dependent serotonin transporter (Rattus norvegicus) (UniProt P31652). Put plainly: In vivo effective dose required to inhibit p-chloroamphetamine induced excitation in rats upon subcutaneous administration. It is filed as functional, organism-based. The essentials: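 Overnight-starved male Wistar rats (200–250 g) given test compound or solvent sc 1 h before p-chloroamphetamine (5 mg/10 mL/kg, sc). Excitation scored over a 15-min interval starting 45 min after pCA. A score <2 was the all-or-nothing criterion for inhibition (1.0% false positives, n>200). ED50 in mg/kg.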

Experiment [5] deals with Adrenergic receptor alpha-2 (Rattus norvegicus) (UniProt P22086+P19328+P22909). Put plainly: In vivo effective dose required to inhibit xylazine-induced loss of righting in rats upon subcutaneous administration. The format is functional, organism-based.

Molecules are shown by their SMILES.

Sodium-dependent serotonin transporter (Rattus norvegicus), sequence (P31652 whole entry): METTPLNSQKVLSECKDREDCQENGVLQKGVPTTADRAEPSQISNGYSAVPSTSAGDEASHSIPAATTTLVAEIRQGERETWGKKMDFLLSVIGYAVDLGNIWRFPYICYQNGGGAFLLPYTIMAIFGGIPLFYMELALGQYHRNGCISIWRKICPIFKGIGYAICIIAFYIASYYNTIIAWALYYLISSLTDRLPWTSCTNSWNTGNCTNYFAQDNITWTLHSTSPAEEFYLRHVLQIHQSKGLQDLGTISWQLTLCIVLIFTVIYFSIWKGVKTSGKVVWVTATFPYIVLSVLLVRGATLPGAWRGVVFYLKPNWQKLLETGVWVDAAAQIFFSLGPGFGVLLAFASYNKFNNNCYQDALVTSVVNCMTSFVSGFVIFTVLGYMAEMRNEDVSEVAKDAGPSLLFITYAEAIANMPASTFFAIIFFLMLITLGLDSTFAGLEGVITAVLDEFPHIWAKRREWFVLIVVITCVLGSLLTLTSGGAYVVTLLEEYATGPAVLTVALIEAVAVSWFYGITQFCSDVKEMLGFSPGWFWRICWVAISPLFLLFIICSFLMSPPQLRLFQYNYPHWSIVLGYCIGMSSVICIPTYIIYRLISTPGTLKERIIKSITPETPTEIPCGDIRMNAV

In general, Ki refers to the dissociation constant of the complex between target and ligand, obtained from inhibition or displacement. A low value points to a stronger hold on the target. The ED50 is the dose that gives a 50% effect, or the effect in half of the subjects. Higher therefore signals a need for a large dose. Turning to `COc1ccc2c(c1)C1=NOC(CN3CCN(C/C=C/c4ccccc4)CC3)C1CO2` (stereo not given), the Ki was found to be 12 nM in experiment [1], 0.8 nM in experiment [2] and 2.3 nM in experiment [3]. The ED50 in experiment [4] was found to be 5 mg/kg; in experiment [5] it was 2.5 mg/kg.
